# From ChEMBL document CHEMBL4715736, “Identification of anticancer agents based on the thieno[2,3-b]pyridine and 1H-pyrazole molecular scaffolds” (2016)
# Test system: MDA-MB-435
# Experiment: Growth inhibition of human MDA-MB-435 cells assessed as cell growth at 100 uM incubated for 48 hrs by sulforhodamine B assay relative to control
# Format: functional
# Settings: read-out: Activity
row,Compound,growth at 100 µM
1,CN1CCc2nc3sc(C(N)=O)c(N)c3c(-c3cccs3)c2C1,3%

# Test system: OVCAR-4
# Experiment: Growth inhibition of human OVCAR-4 cells assessed as cell growth at 100 uM incubated for 48 hrs by sulforhodamine B assay relative to control
# Format: functional
# Settings: read-out: Activity
row,Compound,growth at 100 µM
1,CN1CCc2nc3sc(C(N)=O)c(N)c3c(-c3cccs3)c2C1,6%

# Test system: MCF7
# Experiment: Growth inhibition of human MCF7 cells assessed as cell growth at 100 uM incubated for 48 hrs by sulforhodamine B assay relative to control
# Format: functional
# Settings: read-out: Activity
row,Compound,growth at 100 µM
1,CN1CCc2nc3sc(C(N)=O)c(N)c3c(-c3cccs3)c2C1,11%

# Test system: SR
# Experiment: Growth inhibition of human SR cells incubated for 48 hrs by sulforhodamine B assay
# Format: functional
# Settings: not given
# In short: (§1)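 NCI DTP 60-line human tumour panel. Dose-response curves were run only for ligands active in the initial 10 µM screen. GI50 (concentration giving 50% of maximal inhibition of proliferation) and TGI (concentration giving total growth inhibition) were derived from these curves.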
Compound,GI50,LC50,TGI
CN1CCc2nc3sc(C(N)=O)c(N)c3c(-c3cccs3)c2C1,1.8 µM,> 100 µM,7.31 µM

# Test system: SNB-75
# Experiment: Growth inhibition of human SNB-75 cells incubated for 48 hrs by sulforhodamine B assay
# Format: functional
# Settings: not given
# In short: as §1
Compound,GI50,LC50,TGI
CN1CCc2nc3sc(C(N)=O)c(N)c3c(-c3cccs3)c2C1,2.81 µM,> 100 µM,8.03 µM

# Test system: MDA-MB-435
# Experiment: Growth inhibition of human MDA-MB-435 cells incubated for 48 hrs by sulforhodamine B assay
# Format: functional
# Settings: not given
# In short: (§2)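 NCI60 panel at the NCI Developmental Therapeutics Program. Only compounds active in the 10 µM screen went to dose-response testing. GI50, the concentration giving 50% of maximal inhibition of proliferation, and TGI, the concentration giving total growth inhibition, were derived from the dose-response curves.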
Compound,GI50,TGI
CN1CCc2nc3sc(C(N)=O)c(N)c3c(-c3cccs3)c2C1,3.13 µM,> 100 µM

# Same assay, conditions: read-out: LC50 (the source's name)
row,Compound,CC50
1,CN1CCc2nc3sc(C(N)=O)c(N)c3c(-c3cccs3)c2C1,> 100 µM

# Test system: SK-MEL-28
# Experiment: Growth inhibition of human SK-MEL-28 cells incubated for 48 hrs by sulforhodamine B assay
# Format: functional
# Settings: not given
# In short: as §1
Compound,GI50,LC50,TGI
CN1CCc2nc3sc(C(N)=O)c(N)c3c(-c3cccs3)c2C1,2.91 µM,> 100 µM,9.59 µM

# Test system: OVCAR-8
# Experiment: Growth inhibition of human OVCAR-8 cells incubated for 48 hrs by sulforhodamine B assay
# Format: functional
# Settings: not given
# In short: as §1
Compound,GI50,TGI
CN1CCc2nc3sc(C(N)=O)c(N)c3c(-c3cccs3)c2C1,2.7 µM,> 100 µM

# Same assay, conditions: read-out: LC50 (the source's name)
row,Compound,CC50
1,CN1CCc2nc3sc(C(N)=O)c(N)c3c(-c3cccs3)c2C1,> 100 µM

# Test system: CAKI-1
# Experiment: Growth inhibition of human CAKI-1 cells incubated for 48 hrs by sulforhodamine B assay
# Format: functional
# Settings: not given
# In short: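 NCI Developmental Therapeutics Program NCI60 panel. Compounds that were active in the 10 µM one-dose screen went on to dose–response testing. Growth at each concentration is expressed relative to untreated control (100%). GI50 (concentration giving 50% of maximal inhibition of proliferation) and TGI (concentration giving total growth inhibition) were derived from the curves.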
Compound,GI50,TGI
CN1CCc2nc3sc(C(N)=O)c(N)c3c(-c3cccs3)c2C1,2.82 µM,> 100 µM

# Same assay, conditions: read-out: LC50 (the source's name)
row,Compound,CC50
1,CN1CCc2nc3sc(C(N)=O)c(N)c3c(-c3cccs3)c2C1,> 100 µM

# Test system: MCF7
# Experiment: Growth inhibition of human MCF7 cells incubated for 48 hrs by sulforhodamine B assay
# Format: functional
# Settings: not given
# In short: as §2
Compound,GI50,TGI
CN1CCc2nc3sc(C(N)=O)c(N)c3c(-c3cccs3)c2C1,4.1 µM,> 100 µM

# Same assay, conditions: read-out: LC50 (the source's name)
row,Compound,CC50
1,CN1CCc2nc3sc(C(N)=O)c(N)c3c(-c3cccs3)c2C1,> 100 µM
